Source: ChEMBL document CHEMBL1142433, “Synthesis and pharmacological characterization at glutamate receptors of the four enantiopure isomers of tricholomic acid” (J Med Chem, 2008)

What was measured:
[1] = Displacement of [3H]AMPA from AMPA receptor in rat cortical membrane; format: cell membranes
Summary of the method: (§1)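 Competition binding on rat cortical membranes prepared by the Ransom and Stec method, using [3H]AMPA (AMPA receptors) or [3H]KA (kainate receptors). IC50 in µM reported as mean [pIC50 ± SEM] of at least three individual experiments.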

[2] = Displacement of [3H]KA from kainate receptor in rat cortical membrane; format: cell membranes; summary of the method: as §1
Glutamate NMDA receptor = assay: Displacement of [3H]CGP-39653 from NMDA receptor in rat cortical membrane; format: cell membranes
Summary of the method: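 NMDA receptor binding on rat cortical membranes prepared by the Ransom and Stec method, with [3H]CGP39653 as radioligand. Ki in µM reported as mean [pKi ± SEM] of at least three individual experiments.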

Glutamate receptor 1 = Glutamate receptor 1 (Rattus norvegicus, UniProt P19490); assay: Activity at rat cloned iGluR1 expressed in human HEK293 cells by calcium imaging assay; format: cell-based
Summary of the method: (§2)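 Rat iGluR1–6 subtypes cloned and expressed in HEK cells: iGluR2, iGluR5 and iGluR6 as the Q forms; iGluR1–4 marked with subscript "i". Receptor activation was read by Fluo-4 calcium imaging.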

[3] = target: Glutamate receptor 1 (Rattus norvegicus) (UniProt P19490); assay: Activity at rat cloned iGluR1 expressed in human HEK293 cells by calcium imaging assay relative to L-glutamate; format: cell-based; parameters: concentration or dose not given beside the values; summary of the method: as §2
Glutamate receptor 2 = Glutamate receptor 2 (Rattus norvegicus, UniProt P19491); assay: Activity at rat cloned iGluR2 expressed in human HEK293 cells by calcium imaging assay; format: cell-based
[4] = target: Glutamate receptor 2 (Rattus norvegicus) (UniProt P19491); assay: Activity at rat cloned iGluR2 expressed in human HEK293 cells by calcium imaging assay relative to L-glutamate; format: cell-based; parameters: concentration or dose not given beside the values; summary of the method: as §2
Glutamate receptor 3 = Glutamate receptor 3 (Rattus norvegicus, UniProt P19492); assay: Activity at rat cloned iGluR3 expressed in human HEK293 cells by calcium imaging assay; format: cell-based; summary of the method: as §2
[5] = target: Glutamate receptor 3 (Rattus norvegicus) (UniProt P19492); assay: Activity at rat cloned iGluR3 expressed in human HEK293 cells by calcium imaging assay relative to L-glutamate; format: cell-based; parameters: concentration or dose not given beside the values; summary of the method: as §2
Glutamate receptor 4 = Glutamate receptor 4 (Rattus norvegicus, UniProt P19493); assay: Activity at rat cloned iGluR4 expressed in human HEK293 cells by calcium imaging assay; format: cell-based; summary of the method: as §2
[6] = target: Glutamate receptor 4 (Rattus norvegicus) (UniProt P19493); assay: Activity at rat cloned iGluR4 expressed in human HEK293 cells by calcium imaging assay relative to L-glutamate; format: cell-based; parameters: concentration or dose not given beside the values; summary of the method: as §2
[7] = target: Glutamate receptor ionotropic, kainate 1 (Rattus norvegicus, UniProt P22756); assay: Activity at rat cloned iGluR5 expressed in human HEK293 cells by calcium imaging assay; format: cell-based
[8] = target: Glutamate receptor ionotropic, kainate 1 (Rattus norvegicus) (UniProt P22756); assay: Activity at rat cloned iGluR5 expressed in human HEK293 cells by calcium imaging assay relative to L-glutamate; format: cell-based; parameters: concentration or dose not given beside the values; summary of the method: as §2
[9] = target: Glutamate receptor ionotropic, kainate 2 (Rattus norvegicus, UniProt P42260); assay: Activity at rat cloned iGluR6 expressed in human HEK293 cells by calcium imaging assay; format: cell-based; summary of the method: as §2
[10] = target: Glutamate receptor ionotropic, kainate 2 (Rattus norvegicus) (UniProt P42260); assay: Activity at rat cloned iGluR6 expressed in human HEK293 cells by calcium imaging assay relative to L-glutamate; format: cell-based; parameters: concentration or dose not given beside the values; summary of the method: as §2
[11] = target: Metabotropic glutamate receptor 2 (Rattus norvegicus, UniProt P31421); assay: Activity at rat cloned mGluR2 expressed in CHO cells assessed as effect on cAMP accumulation; format: functional, cell-based
Summary of the method: (§3)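 Second-messenger functional assay on rat mGluR1a (group I), mGluR2 (group II) and mGluR4 (group III) expressed in CHO cells. EC50 in µM with pEC50, reported as mean [pEC50 ± SEM] of at least three independent experiments.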

[12] = target: Metabotropic glutamate receptor 1 (Rattus norvegicus, UniProt P23385); assay: Activity at rat cloned mGluR1a expressed in CHO cells assessed as effect on cAMP accumulation; format: functional, cell-based; summary of the method: as §3
[13] = target: Metabotropic glutamate receptor 4 (Rattus norvegicus, UniProt P31423); assay: Activity at rat cloned mGluR4 expressed in CHO cells assessed as effect on cAMP accumulation; format: functional, cell-based; summary of the method: as §3

Glutamate receptor ionotropic, kainate 1 (Rattus norvegicus), sequence (P22756 whole entry): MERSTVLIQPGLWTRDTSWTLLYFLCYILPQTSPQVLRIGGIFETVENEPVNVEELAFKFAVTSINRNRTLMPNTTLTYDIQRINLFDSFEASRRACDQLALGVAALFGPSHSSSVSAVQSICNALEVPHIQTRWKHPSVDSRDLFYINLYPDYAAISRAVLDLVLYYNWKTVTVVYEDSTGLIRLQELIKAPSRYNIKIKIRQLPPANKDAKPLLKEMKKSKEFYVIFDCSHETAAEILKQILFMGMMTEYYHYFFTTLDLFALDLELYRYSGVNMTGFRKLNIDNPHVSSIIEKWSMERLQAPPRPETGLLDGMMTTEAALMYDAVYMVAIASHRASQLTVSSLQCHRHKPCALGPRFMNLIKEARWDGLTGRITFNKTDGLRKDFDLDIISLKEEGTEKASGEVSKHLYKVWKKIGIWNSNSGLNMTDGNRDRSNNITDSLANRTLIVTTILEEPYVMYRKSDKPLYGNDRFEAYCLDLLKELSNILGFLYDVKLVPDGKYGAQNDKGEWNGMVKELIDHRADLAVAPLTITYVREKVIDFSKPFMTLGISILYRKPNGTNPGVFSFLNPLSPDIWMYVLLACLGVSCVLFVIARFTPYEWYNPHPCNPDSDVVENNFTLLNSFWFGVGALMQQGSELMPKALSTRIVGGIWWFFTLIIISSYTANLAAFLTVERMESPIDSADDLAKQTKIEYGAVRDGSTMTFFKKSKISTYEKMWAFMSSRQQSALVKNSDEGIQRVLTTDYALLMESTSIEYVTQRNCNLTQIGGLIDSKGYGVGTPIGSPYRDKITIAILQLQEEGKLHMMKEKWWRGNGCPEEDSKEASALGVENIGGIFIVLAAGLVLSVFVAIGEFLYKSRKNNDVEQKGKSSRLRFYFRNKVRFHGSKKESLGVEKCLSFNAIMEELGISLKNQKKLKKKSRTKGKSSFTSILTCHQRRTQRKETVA
Glutamate receptor ionotropic, kainate 1, sequence (P22756 whole entry): as above
Glutamate receptor ionotropic, kainate 2, sequence (P42260 whole entry): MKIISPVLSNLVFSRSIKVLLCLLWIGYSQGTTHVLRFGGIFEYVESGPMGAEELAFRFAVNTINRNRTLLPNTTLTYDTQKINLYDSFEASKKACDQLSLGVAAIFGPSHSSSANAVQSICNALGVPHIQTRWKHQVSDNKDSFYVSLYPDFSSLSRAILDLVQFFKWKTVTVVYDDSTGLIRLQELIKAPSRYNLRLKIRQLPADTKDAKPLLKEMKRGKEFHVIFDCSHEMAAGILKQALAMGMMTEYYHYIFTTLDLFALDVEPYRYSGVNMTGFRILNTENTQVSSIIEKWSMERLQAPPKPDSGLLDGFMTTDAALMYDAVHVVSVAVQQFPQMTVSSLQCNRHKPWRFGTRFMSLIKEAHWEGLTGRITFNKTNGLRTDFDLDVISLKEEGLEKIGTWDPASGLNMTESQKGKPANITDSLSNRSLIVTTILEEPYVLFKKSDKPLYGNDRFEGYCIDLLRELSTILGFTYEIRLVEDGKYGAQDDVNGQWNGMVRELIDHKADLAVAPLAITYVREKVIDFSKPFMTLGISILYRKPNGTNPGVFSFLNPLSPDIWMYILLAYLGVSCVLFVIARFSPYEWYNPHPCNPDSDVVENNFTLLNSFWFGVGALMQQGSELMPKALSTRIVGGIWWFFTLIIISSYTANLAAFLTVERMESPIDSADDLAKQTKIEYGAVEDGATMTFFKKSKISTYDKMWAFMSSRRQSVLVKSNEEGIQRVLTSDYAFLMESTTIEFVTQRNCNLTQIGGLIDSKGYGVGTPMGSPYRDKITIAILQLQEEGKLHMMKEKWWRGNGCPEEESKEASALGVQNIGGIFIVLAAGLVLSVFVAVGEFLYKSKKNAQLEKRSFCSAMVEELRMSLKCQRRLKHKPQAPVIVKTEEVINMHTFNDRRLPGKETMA
Glutamate receptor ionotropic, kainate 2 (Rattus norvegicus), sequence (P42260 whole entry): as above
Metabotropic glutamate receptor 2, sequence (P31421 whole entry): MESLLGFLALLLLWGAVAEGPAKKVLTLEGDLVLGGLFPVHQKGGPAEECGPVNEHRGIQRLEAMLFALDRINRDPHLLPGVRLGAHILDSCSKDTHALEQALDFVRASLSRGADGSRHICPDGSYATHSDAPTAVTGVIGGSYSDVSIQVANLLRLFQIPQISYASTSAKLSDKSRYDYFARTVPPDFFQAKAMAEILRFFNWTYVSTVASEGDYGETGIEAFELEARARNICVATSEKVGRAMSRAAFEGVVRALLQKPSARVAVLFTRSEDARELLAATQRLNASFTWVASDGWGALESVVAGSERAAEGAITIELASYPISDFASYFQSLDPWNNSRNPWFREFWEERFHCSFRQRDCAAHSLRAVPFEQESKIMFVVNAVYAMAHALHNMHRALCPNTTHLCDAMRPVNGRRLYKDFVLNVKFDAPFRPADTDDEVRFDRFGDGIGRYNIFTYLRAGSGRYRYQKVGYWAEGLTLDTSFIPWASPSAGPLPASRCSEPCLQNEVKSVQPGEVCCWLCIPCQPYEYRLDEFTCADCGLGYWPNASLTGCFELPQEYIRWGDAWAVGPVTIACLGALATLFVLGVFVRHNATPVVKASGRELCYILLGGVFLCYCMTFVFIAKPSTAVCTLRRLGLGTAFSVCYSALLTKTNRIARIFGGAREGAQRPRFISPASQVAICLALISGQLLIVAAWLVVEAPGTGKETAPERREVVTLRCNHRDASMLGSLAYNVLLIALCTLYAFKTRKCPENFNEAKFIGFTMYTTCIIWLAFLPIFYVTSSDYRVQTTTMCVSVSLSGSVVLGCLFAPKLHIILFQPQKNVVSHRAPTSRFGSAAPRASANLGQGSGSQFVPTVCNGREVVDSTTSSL
Glutamate receptor 4, sequence (P19493 whole entry): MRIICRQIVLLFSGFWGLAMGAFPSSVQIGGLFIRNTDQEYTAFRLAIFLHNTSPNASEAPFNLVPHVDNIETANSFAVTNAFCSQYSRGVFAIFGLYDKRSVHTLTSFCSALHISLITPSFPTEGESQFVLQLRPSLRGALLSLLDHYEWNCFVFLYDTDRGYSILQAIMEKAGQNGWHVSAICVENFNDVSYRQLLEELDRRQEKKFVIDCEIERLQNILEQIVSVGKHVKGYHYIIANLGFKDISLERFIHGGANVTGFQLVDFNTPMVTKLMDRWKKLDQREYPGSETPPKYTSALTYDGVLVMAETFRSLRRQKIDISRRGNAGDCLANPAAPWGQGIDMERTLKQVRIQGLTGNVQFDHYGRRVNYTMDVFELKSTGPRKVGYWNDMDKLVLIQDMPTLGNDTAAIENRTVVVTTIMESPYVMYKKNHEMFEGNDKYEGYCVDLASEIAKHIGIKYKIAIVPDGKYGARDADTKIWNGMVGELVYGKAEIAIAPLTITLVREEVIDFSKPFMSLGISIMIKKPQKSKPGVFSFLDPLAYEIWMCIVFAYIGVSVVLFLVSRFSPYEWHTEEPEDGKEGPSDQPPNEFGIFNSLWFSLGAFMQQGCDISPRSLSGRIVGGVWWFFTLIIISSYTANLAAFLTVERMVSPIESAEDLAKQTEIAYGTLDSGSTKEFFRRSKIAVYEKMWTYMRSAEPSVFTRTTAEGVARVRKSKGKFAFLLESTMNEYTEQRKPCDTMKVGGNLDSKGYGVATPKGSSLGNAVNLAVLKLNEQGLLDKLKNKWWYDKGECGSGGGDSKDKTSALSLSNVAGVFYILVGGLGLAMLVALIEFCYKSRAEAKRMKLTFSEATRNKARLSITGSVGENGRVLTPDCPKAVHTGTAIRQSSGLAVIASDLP
Glutamate receptor 4 (Rattus norvegicus), sequence (P19493 whole entry): as above
Glutamate receptor 2 (Rattus norvegicus), sequence (P19491 whole entry): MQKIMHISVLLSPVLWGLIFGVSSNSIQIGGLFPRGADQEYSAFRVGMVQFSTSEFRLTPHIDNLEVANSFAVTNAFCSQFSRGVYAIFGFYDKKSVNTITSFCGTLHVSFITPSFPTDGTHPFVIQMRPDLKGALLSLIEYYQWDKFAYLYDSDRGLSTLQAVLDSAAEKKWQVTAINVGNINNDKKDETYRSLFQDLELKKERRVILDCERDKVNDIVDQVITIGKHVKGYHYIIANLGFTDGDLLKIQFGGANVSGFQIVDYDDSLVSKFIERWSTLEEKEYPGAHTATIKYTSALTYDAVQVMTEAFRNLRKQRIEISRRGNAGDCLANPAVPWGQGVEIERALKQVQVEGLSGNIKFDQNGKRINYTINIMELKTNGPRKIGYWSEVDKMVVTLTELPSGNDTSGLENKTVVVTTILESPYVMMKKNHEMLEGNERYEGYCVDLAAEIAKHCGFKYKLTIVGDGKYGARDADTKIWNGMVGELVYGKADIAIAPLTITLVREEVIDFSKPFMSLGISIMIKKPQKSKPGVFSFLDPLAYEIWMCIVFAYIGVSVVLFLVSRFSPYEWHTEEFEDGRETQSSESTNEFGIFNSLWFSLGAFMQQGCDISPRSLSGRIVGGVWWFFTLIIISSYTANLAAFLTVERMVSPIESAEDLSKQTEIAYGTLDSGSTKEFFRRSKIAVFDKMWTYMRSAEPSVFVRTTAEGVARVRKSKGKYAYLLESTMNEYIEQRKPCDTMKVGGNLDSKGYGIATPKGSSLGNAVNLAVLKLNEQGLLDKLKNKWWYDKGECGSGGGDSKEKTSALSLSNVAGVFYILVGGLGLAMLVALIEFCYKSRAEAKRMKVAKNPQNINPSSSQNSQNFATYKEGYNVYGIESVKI
Glutamate receptor 2, sequence (P19491 whole entry): as above

Row | Compound | IC50 [1] | IC50 [2] | Log IC50 [2] | Ki (Glutamate NMDA receptor) | EC50 (Glutamate receptor 1) | Activity [3] | EC50 (Glutamate receptor 2) | Activity [4] | EC50 (Glutamate receptor 3; read-out: EC50) | Activity [5] | EC50 (Glutamate receptor 4) | Activity [6] | EC50 [7] | Activity [8] | EC50 [9] | Activity [10] | EC50 [11] | EC50 ([12]; read-out: EC50) | EC50 [13] | Log IC50 [1] | other results
1 | N[C@H](C(=O)O)[C@H]1CC(O)=NO1 | > 100 µM | 36 µM | -4.45 | 95 µM | > 1000 µM | 35% | > 1000 µM | 20% | > 1000 µM | 23% | > 1000 µM | 90% | > 1000 µM | 12% | > 1000 µM | 11% | 84 µM | 82 µM | > 1000 µM |  | Log Ki (Glutamate NMDA receptor): -4.03
2 | NC(C(=O)O)C1CC(O)=NO1 (racemic; form 2) [TRICHOLOMIC ACID] | 19 µM | 6 µM | -5.22 |  |  |  |  |  |  |  |  |  |  |  |  |  | 100 µM | 110 µM |  | -4.73 | IC50 (Glutamate NMDA receptor): 73 µM; EC50 ([12]; read-out: Log EC50 (converted)): 79.4 µM
3 | N[C@H](C(=O)O)c1cc(O)no1 [IBOTENIC ACID] | > 100 µM | 22 µM | -4.66 |  |  | 6% |  | 2% |  | 1% |  | 32% |  | 8% |  | 96% |  |  |  |  | 
4 | N[C@@H](C(=O)O)[C@@H]1CC(O)=NO1 | 12 µM | 11 µM | -4.95 | 75 µM | > 1000 µM | 13% | > 1000 µM | 14% | > 1000 µM | 10% | > 1000 µM | 7% | > 1000 µM | 8% | > 1000 µM | 15% | > 1000 µM | > 1000 µM | > 1000 µM | -4.92 | 
5 | NC(C(=O)O)C1CC(O)=NO1 (racemic; form 1) [TRICHOLOMIC ACID] | 1.1 µM | 0.76 µM | -6.14 |  |  |  |  |  |  |  |  |  |  |  |  |  | > 1000 µM | 790 µM | > 1000 µM | -5.86 | IC50 (Glutamate NMDA receptor): 1.5 µM
6 | N[C@@H](C(=O)O)[C@H]1CC(O)=NO1 | > 100 µM | > 100 µM |  | 0.67 µM | > 1000 µM | 15% | > 1000 µM | 13% | > 1000 µM | 10% | > 1000 µM | 9% | > 1000 µM | 10% | > 1000 µM | 11% | > 1000 µM | > 1000 µM | > 1000 µM |  | Log Ki (Glutamate NMDA receptor): -6.19
7 | N[C@H](C(=O)O)c1cc(=O)[nH]o1 [IBOTENIC ACID] |  |  |  |  | > 1000 µM |  | > 1000 µM |  | > 1000 µM |  | > 1000 µM |  | > 1000 µM |  | > 1000 µM |  |  | 43 µM | > 1000 µM |  | 
8 | N[C@H](C(=O)O)[C@@H]1CC(O)=NO1 | 0.95 µM | 0.29 µM | -6.55 | 41 µM | 120 µM | 90% | 480 µM | 74% | 170 µM | 88% | 30 µM | 91% | 280 µM | 91% | 82 µM | 91% | > 1000 µM | 610 µM | > 1000 µM | -6.02 | EC50 (Glutamate receptor 3; read-out: Log EC50 (converted)): 155 µM
